# Bioassay records deposited in PubChem BioAssay by Johns Hopkins Ion Channel Center.
# TRPC4 inh – TRPC4 (mouse) channel inhibition; HEK293 TRPC4beta/mu-opioid, DAMGO-evoked Fluo4 calcium flux; hits give low values; B-score at 10 µM; AID 2247; 300,000 tested, 0.39% active; Q9QUQ5;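 active = B-score over 3 SD under the library average, no early fluorescence shift, positive overall ratio signal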
#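 Test system – stable TRPC4beta/mu-opioid receptor HEK293 cells · Probe or stimulus – DAMGO, a submaximal dose followed by a maximal one · Dosing – one concentration per compound · Signal – Fluo4 calcium fluorescence by kinetic imaging, 5 s 1 Hz baseline · Evaluation – per-well B score of integrated baseline-normalized Fluo4 ratio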
# TRPC6 act – mouse TRPC6 channel activation. Q61143. HEK293-TRPC6 membrane potential dye fluorescence; hits give high values. B-score at 10 µM. 310,000 tested, 0.13% active. AID 2550;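 active = B-score of the integrated fluorescence ratio above library mean plus 3 SD, and starting fluorescence ratio within library mean plus 5 SD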;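 also: higher score means more depolarization so channel activation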
# Target sequence (Q61143 whole entry, looked up): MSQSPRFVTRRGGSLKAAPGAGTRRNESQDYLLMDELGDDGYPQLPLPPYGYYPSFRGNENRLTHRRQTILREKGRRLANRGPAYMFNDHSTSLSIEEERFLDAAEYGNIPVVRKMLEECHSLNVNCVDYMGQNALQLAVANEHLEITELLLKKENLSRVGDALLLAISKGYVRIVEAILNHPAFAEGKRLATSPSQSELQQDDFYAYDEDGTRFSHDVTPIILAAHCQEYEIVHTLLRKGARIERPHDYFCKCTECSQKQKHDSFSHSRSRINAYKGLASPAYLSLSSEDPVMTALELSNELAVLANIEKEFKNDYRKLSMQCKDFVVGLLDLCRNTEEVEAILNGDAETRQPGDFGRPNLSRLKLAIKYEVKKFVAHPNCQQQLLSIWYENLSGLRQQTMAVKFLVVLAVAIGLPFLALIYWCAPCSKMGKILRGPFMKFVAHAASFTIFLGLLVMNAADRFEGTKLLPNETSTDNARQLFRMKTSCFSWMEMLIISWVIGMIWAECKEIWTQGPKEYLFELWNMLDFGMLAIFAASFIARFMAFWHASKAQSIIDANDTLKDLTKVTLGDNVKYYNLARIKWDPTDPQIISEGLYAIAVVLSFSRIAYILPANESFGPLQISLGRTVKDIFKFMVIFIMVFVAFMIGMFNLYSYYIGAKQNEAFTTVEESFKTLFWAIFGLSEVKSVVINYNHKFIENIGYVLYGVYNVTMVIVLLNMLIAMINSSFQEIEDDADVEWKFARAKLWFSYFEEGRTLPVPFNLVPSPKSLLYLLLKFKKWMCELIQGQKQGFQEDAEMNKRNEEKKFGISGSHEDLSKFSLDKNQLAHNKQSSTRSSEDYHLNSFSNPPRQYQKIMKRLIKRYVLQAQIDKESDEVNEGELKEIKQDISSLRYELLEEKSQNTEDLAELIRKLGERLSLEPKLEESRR
# TRPC4 potent – TRPC4 (mouse) allosteric potentiation; HEK293 TRPC4beta/mu-opioid, DAMGO EC20, Fluo-4 Ca2+ flux; hits give high values; B-score at 10 µM; 310,000 tested, 0.42% active; AID 2227;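 active = B-score of calcium response area above 5 SD of library B-scores, with initial fluorescence ratio within 5 SD of library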;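 also: B-score of integrated fluorescence ratio over time as area under calcium response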
# TRPC6 inhibitor – blocks the mouse TRPC6 cation channel | Q61143 | HEK293-TRPC6, membrane potential dye, ACh-evoked depolarization; hits give low values | B-score at 10 µM | 310,000 tested, 1.1% active;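 active = B-score under library mean minus 3 SD, initial fluorescence not abnormally high, positive integrated signal ratio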;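 also: B-score derived from integrated fluorescence ratio over the kinetic read; more negative B-score means stronger inhibition of depolarization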
# TRPC4 agonist – opens the mouse TRPC4 cation channel; Q9QUQ5; HEK293 TRPC4beta/mu-opioid, Fluo4 calcium fluorescence; hits give high values; B-score at 10 µM; 310,000 tested, 0.49% active; AID 2237;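 active = B-score above 5 SD of library B-scores, and initial fluorescence ratio not above library mean plus 5 SD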;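 also: positive B-score marks a calcium rise read as TRPC4 activation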
#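 System – HEK293 cells stably co-expressing mouse TRPC4beta and mu-opioid receptor · Signal – Fluo4 calcium-sensitive dye fluorescence, kinetic, 1 Hz baseline · Benchmarks – buffer (low) and maximal DAMGO (high) · Read-out – B score of integrated fluorescence ratio per well · Incubation – dye loading 45 min room temperature, 110 s kinetic read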
# TRPC4 spec 2 – second check of whether TRPC6 inhibitors also affect mouse TRPC4; shares compounds with TRPC6 inhibitor; inhibition, % at 10 µM; HEK293 TRPC4/MOR, membrane potential dye fluorescence; channel activated by saturating DAMGO dose; 920 tested, 42% active;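 active = compounds whose fluorescence signal differed from control wells by over 3 SD, either direction, in both duplicate plates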
# TRPC4 spec – mouse TRPC4 off-target activity of TRPC6 inhibitors; shares compounds with TRPC6 inhibitor; 920 tested, 61% active; HEK293 TRPC4/mu-opioid, membrane potential fluorescence; activity change, negative = inhibition, % at 10 µM;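 active = rise or fall in signal beyond 3 SD of buffer-only wells in both replicate plates, either sign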;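 also: integrated kinetic ratio of fluorescence range over baseline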
# HEK293 MPD ctr 2-1 – second counter-screen for TRPC6 inhibitors: parental HEK293 cells; parental HEK293 membrane potential dye fluorescence; maximal acetylcholine challenge after compound addition; AID 2779; signal change vs control, % at 10 µM; shares compounds with TRPC6 inhibitor; 920 tested, 31% active;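 active = membrane potential signal moving either way by over 3 SD of the maximum-effect control, in both duplicate plates, meaning non-specific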
# HEK293 MPD ctr-1 – checks TRPC6 inhibitor effects in parental HEK293 cells; 920 tested, 60% active; membrane potential signal change, % at 10 µM; AID 2780; shares compounds with TRPC6 inhibitor; parental HEK293 membrane potential dye fluorescence;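 active = membrane potential signal shifting up or down by more than 3 SD of buffer-only wells, on both duplicate plates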
# HEK293 MPD ctr-2 – checks TRPC6 modulator effects in parental HEK293 cells; shares compounds with TRPC6 inhibitor; membrane potential dye fluorescence; membrane potential signal change, % at 10 µM; 2,400 tested, 51% active; AID 488924;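 active = membrane potential signal moves up or down beyond 5 SD from buffer-only wells, on both duplicate plates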
# HEK293 MPD ctr 2-2 – second check of TRPC6 modulator effects in parental HEK293 cells | AID 488926 | shares compounds with TRPC6 inhibitor | membrane potential dye fluorescence; after compound, maximal acetylcholine stimulation | inhibition, % at 10 µM | 2,400 tested, 14% active;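 active = membrane potential signal drops by more than 5 SD from the mean control signal, in both duplicate plates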;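 also: plate controls were acetylcholine ECmax control wells for no effect and buffer only wells for full effect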
# TRPC4/MOR mod – selectivity of TRPC6 modulators against mouse TRPC4; shares compounds with TRPC6 inhibitor; HEK293 TRPC4/mu-opioid, membrane potential fluorescence; percent change from control (negative = decrease, positive = increase), % at 10 µM; 2,400 tested, 69% active; AID 488927;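 active = membrane potential signal moved up or down beyond 5 SD of buffer control wells, in both duplicate plates, actives on both sides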;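 also: plate controls were assay buffer wells for no effect and DAMGO maximal-effect wells for full effect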
# TRPC4/MOR inh 2 – mouse TRPC4 off-target activity of TRPC6 modulators, second screen; shares compounds with TRPC6 inhibitor; HEK293 TRPC4/mu-opioid, membrane potential dye fluorescence; stimulated with maximal-effect DAMGO; inhibition, % at 10 µM; 2,400 tested, 55% active; AID 488928;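 active = drop in membrane potential signal beyond 5 SD of the control wells in both duplicate plates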;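 also: TRPC4 counter screen for TRPC6 hits run under conditions tuned for TRPC6 not TRPC4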
# TRPC6 inh conf – confirmation of mouse TRPC6 inhibitors; HEK293-TRPC6, membrane potential dye, ACh-evoked depolarization; inhibition, % at 10 µM; 3,300 tested, 43% active; AID 488960; shares compounds with TRPC6 inhibitor;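 active = fluorescence ratio falls more than 5 SD below the full-stimulation control mean, in both duplicate runs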;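 also: integrated fluorescence ratio of peak minus minimum over baseline after agonist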
# TRPC6 act conf – confirmation of mouse TRPC6 activators. shares compounds with TRPC6 inhibitor. HEK293-TRPC6 membrane potential dye fluorescence, FDSS. activation, % at 10 µM. 2,800 tested, 11% active. AID 488961;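 active = ratio signal rise beyond 5 SD above unstimulated control wells' mean, seen in both duplicate runs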;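 also: plate controls were buffer EC0 wells for no effect and acetylcholine ECmax response for full effect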
# An asterisk follows results filed as active; i = inactive; / = not tested or not shown; ! = repeats disagree. Only some compounds are listed: those with a hit (about 2.3% of all), similar ones and a draw of the others.
SMILES,TRPC4 inh,TRPC6 act,TRPC4 potent,TRPC6 inhibitor,TRPC4 agonist,HEK293 MPD ctr-2,HEK293 MPD ctr 2-2,TRPC4/MOR mod,TRPC4/MOR inh 2,TRPC6 inh conf,TRPC6 act conf,others
CCN(CC)CCN/N=C(\C)c1c(O)[nH]c(=O)[nH]c1=O,i,i,i,i,i,/,/,/,/,/,/,
CCCNC(=O)N1[C@H]2CC[C@@H]1C(C(=O)OC)=C(c1cc3ccccc3s1)C2,i,i,i,i,i,/,/,/,/,/,/,
CC(C)Cc1nc(N2CCNCC2)c(C#N)c2c1CCC2,i,i,i,-10*,i,/,/,/,/,72%*,i,TRPC4 spec 2=34%*;TRPC4 spec=6.0%*;HEK293 MPD ctr 2-1=i;HEK293 MPD ctr-1=14%*
CN1CCC(N(C)c2nc(-c3ccccc3)nc3ccccc23)CC1,i,i,15*,-7.6*,i,-306%*,88%*,-54%*,66%*,74%*,i,
O=C1NC(=S)N(c2ccccc2)C(=O)C1C(c1ccncc1)C1C(=O)NC(=S)N(c2ccccc2)C1=O (stereo not given),i,i,i,i,i,/,/,/,/,/,/,
CC[n+]1c(SC)ccc2cc(OC)ccc21,i,i,i,-5.2*,i,-206%*,85%*,-30%*,54%*,58%*,i,
COC1=CC=C2[C@H]3Cc4ccc(OC)c5c4[C@@]2(CCN3C)[C@H]1O5,i,i,i,i,i,/,/,/,/,/,/,
COc1cc2c(cc1O)CC1c3c(cc(O)c(OC)c3-2)CCN1C (stereo not given),i,i,i,i,i,/,/,/,/,/,/,
CC1(C)C(=O)C=C[C@]2(C)[C@H]3CC[C@@]4(C)[C@H](c5ccoc5)OC(=O)[C@H]5O[C@]54[C@]3(C)[C@H](O)C[C@@H]12,i,i,i,i,i,/,/,/,/,/,/,
C=CCn1c(=O)c(C=Nc2cccnc2Cl)c(O)n(CCCC)c1=O,i,i,i,i,i,/,/,/,/,/,/,
COc1ccc(C(=O)C2CCCN(C3CSCCSC3)C2)cc1OC (stereo not given),i,i,i,-7.7*,167*,i,83%*,59%*,36%*,72%*,i,
O=C(c1ccc2c(=O)n(Cc3ccc4c(c3)OCO4)c(=S)[nH]c2c1)N1CCC2(CC1)OCCO2,i,i,i,i,i,/,/,/,/,/,/,
CC[N+]12CCC(CC1)C(=C(c1ccccc1)c1ccccc1)C2,i,i,i,-6.1*,i,i,69%*,i,i,66%*,i,
CCOC(=O)C1=C(NC(=S)NC(=O)c2ccccc2)c2ccccc2CC12CCCC2,i,i,i,i,i,/,/,/,/,/,/,
CN(C)c1ccc(CN2CC=C(c3ccc(F)cc3)CC2)cc1,i,i,i,-7.9*,i,/,/,/,/,i,i,TRPC4 spec 2=75%*;TRPC4 spec=i;HEK293 MPD ctr 2-1=i;HEK293 MPD ctr-1=i
Cc1c(Cl)cccc1N1C(=O)NC(=O)/C(=C\c2cc(C)n(-c3cccc(C(=O)O)c3C)c2C)C1=O,i,i,i,i,i,/,/,/,/,/,/,
C[n+]1c2ccccc2nc2ccc(NCCO)cc21,i,i,i,-7.4*,i,-114%*,133%*,-36%*,50%*,66%*,i,
CC(C)OCCCNC(=O)c1c(N)n(CC2CCCO2)c2nc3ccccc3nc12 (stereo not given),i,i,i,-5*,i,124%*,i,23%*,i,i,/,
Nc1c2c(nc3sc4c(c13)CCCC4)CCCC2,i,i,i,-5.9*,i,i,i,-8.0%*,62%*,i,i,
CN1CN(c2cccc([N+](=O)[O-])c2)CN=C1N[N+](=O)[O-],i,i,i,i,i,/,/,/,/,/,/,
OC(c1ccccc1)(c1ccccc1)C1CN2CCC1CC2 (stereo not given),i,i,i,-7.9*,i,/,/,/,/,i,i,TRPC4 spec 2=i;TRPC4 spec=i;HEK293 MPD ctr 2-1=i;HEK293 MPD ctr-1=i
Cc1cc(=O)oc2c(C)c(OCC(=O)N3CCC(C(=O)O)(c4ccccc4)CC3)ccc12,i,i,i,i,i,/,/,/,/,/,/,
COc1cc(/C=C/[N+](=O)[O-])ccc1O,i,i,i,i,i,/,/,/,/,/,/,
CN1CCN(Cc2ccc(N)cc2)CC1,i,i,i,i,i,/,/,/,/,/,/,
CCNCCNc1ccc([N+](=O)[O-])c2cccnc12,i,i,18*,-5.9*,i,-288%*,i,-40%*,54%*,72%*,i,
CC(=O)N1N=C(c2cccnc2)OC1c1ccccc1Cl (stereo not given),i,i,i,i,i,/,/,/,/,/,/,
CN1CCN(c2ccc([N+](=O)[O-])c(Sc3nncn3C)c2)CC1,i,i,i,i,i,/,/,/,/,/,/,
O=[N+]([O-])c1ccc2nc(N3CCNCC3)ccc2c1,i,i,i,-5*,i,-218%*,i,-38%*,42%*,i,i,
N=C1c2ccccc2CN1c1ncccn1,i,i,i,-7.3*,i,i,i,-11%*,i,i,i,
O=C1CC(=O)N(c2ccccc2)C(=O)N1c1ccccc1,i,i,i,i,i,/,/,/,/,/,/,
